Compounds with a hit are over-represented: about 5.8% of the library has one in this group of screens.
PLK1 inh: inhibitors of human PLK1 kinase; inhibition, % at 10 µM; P53350; recombinant PLK1 kinase, TR-FRET peptide phosphorylation; hit rate 0.53% among 97,000;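 active = inhibition of 50% or more in the single-concentration screen; inactive = inhibition below 50%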;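 note: 0% = DMSO max control and 100% = H-89 dihydrochloride min control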
FAK blocker: inhibitors of human focal adhesion kinase; Q05397; biochemical FAK kinase activity assay; inhibition, %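 (tested at 7 µM)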; hit rate 0.84% among 97,000; AID 727; in the data active = inhibition above about 19%;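 note: 0% = DMSO and 100% = reference compound high control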
Pyk2 oligo antag: blocks oligomerization of human Pyk2 in cells; Q14289; Q293 cells, Pyk2 FERM NanoBiT luminescence; hits give low values; z-score (the deposit names both 25 µM and 10 µM); hit rate 0.83% among 99,000;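 active = Z-score of -3 or lower, scaled per plate to the spread of control and sample wells; inactive = z-score above -3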;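 note: negative z-score means lost luminescence so less FERM oligomerization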
Cav3 T inh: inhibitors of human Cav3.2 T-type calcium channel | Cav3.2-expressing cells, Fluo-4 calcium fluorescence FDSS; hits give low values | hit rate 4% among 100,000 | B-score at 10 µM | O95180 | AID 449739;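 active = single-dose well whose peak fluorescence ratio is a statistical outlier from its plate by either plate-standardised score or position-corrected B-score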
Target sequence (O95180 whole entry, looked up): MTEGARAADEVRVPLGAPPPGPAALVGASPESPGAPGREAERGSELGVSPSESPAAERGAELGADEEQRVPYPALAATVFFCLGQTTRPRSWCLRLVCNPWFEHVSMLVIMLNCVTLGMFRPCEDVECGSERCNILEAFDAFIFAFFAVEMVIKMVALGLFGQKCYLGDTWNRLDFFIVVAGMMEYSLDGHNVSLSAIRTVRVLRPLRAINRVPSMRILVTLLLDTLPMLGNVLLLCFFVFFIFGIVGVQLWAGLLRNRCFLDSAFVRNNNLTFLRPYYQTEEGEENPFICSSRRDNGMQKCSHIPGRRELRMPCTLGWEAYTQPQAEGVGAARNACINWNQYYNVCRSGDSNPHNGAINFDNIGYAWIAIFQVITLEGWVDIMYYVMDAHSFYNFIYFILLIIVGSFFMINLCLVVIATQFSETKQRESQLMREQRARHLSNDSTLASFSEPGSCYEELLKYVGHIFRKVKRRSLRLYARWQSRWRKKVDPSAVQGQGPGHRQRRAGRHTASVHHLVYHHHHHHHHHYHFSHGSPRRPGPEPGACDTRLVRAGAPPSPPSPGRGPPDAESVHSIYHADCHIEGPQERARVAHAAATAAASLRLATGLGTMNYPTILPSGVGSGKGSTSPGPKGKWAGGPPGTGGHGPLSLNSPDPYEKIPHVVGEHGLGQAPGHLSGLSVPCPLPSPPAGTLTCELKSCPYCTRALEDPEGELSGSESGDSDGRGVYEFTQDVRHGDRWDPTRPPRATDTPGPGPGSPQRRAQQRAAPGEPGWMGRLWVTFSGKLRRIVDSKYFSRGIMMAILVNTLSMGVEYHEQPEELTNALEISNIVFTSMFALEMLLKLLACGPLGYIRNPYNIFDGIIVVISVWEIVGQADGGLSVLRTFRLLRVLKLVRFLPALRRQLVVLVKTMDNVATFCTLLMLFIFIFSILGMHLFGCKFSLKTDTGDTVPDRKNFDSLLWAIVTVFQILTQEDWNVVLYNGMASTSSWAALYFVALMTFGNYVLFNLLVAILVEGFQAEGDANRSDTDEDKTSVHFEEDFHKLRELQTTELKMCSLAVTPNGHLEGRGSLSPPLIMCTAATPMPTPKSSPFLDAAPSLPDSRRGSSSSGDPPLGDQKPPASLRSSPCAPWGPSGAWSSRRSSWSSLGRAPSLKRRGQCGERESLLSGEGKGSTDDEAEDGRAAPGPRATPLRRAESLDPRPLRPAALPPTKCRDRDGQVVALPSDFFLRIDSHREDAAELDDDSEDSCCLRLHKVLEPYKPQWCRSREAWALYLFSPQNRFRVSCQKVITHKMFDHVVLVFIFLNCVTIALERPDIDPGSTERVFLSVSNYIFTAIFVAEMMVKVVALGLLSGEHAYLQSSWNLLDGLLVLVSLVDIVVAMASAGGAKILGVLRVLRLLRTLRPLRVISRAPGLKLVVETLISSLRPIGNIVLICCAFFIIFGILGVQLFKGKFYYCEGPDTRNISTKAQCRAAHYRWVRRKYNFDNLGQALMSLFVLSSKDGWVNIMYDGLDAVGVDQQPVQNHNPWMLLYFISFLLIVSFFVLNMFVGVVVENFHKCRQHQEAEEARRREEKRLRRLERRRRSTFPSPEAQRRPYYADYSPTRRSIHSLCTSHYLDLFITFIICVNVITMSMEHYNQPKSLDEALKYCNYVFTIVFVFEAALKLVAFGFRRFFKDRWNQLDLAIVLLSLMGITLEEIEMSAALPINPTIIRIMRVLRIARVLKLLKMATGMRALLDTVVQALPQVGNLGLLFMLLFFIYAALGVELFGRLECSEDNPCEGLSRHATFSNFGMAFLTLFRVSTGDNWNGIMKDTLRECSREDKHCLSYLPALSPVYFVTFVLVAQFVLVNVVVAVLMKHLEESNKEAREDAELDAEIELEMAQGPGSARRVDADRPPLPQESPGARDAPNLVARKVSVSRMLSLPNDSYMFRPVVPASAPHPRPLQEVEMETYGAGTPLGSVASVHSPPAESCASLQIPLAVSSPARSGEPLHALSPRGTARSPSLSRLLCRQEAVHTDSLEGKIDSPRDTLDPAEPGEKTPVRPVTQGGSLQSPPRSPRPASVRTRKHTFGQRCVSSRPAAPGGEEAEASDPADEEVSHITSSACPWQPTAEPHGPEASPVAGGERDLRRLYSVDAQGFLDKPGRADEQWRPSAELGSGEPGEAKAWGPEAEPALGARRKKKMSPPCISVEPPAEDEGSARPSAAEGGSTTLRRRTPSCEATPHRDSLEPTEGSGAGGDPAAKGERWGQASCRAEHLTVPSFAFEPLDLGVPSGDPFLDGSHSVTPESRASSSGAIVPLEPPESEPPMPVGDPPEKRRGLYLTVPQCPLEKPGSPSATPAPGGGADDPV
PLK1 PBD inh: inhibitors of human Plk1 polo box domain binding; hit rate 0.13% among 97,000; P53350; inhibition, %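 (tested at about 20 µM)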; AID 693; Plk1 PBD phosphopeptide binding, fluorescence polarization; in the data active = inhibition above about 34%, passing the limit was not always enough
Rev-RRE block: inhibitors of HIV-1 Rev-RRE RNA interaction; inhibition, % at 8 µM; AID 704; hit rate 0.79% among 97,000; Rev peptide-RRE RNA binding, FRET; P05866;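 active = inhibition above the screen-wide mean plus 3 SD, cut at about 35% in these data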;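 note: 0% = median DMSO wells and 100% = median Neomycin B control wells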
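Test system – labelled RRE RNA duplex and labelled Rev peptide · Reagent – labelled Rev peptide · Doses – one concentration, 8 µM nominal · Incubation – 5 + 15 min at 25 °C · Signal – FRET fluorescence readout · Read-out basis – % inhibition of FRET ratio versus controls · Control set – DMSO wells as 0% and neomycin B wells as 100% inhibition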
The depositor's hits bear a star; [ ] = another dose, or the depositor's remark.

CCN1C=C(Cc2ccc(OC)cc2)C2=C(C1)C(c1ccc(OC)cc1)C(C#N)=C(N)O2 (stereo unspecified) was read as PLK1 inh -8, FAK blocker 3, Pyk2 oligo antag 0.68, PLK1 PBD inh 3 and Rev-RRE block 40*.
For CC1(C)CC[C@]2(C(=O)O)CC[C@]3(C)C(=CC[C@@H]4[C@@]5(C)CC[C@H](O)C(C)(C)[C@@H]5CC[C@]43C)[C@@H]2C1 the results were Cav3 T inh 0.047.
CCCCn1c(=N)n(CC(=O)c2ccco2)c2ccccc21 was read as PLK1 inh -8, FAK blocker 2, Pyk2 oligo antag 0.98, PLK1 PBD inh -8 and Rev-RRE block -1.
COc1ccc(-n2c(Cc3cccn3C)nnc2SCC(=O)Nc2cccc(F)c2)cc1 was read as Cav3 T inh -4.5*.
`O=C(CSc1nnc(COc2ccc(Cl)cc2)o1)N1c2ccccc2CCc2ccccc21` gave PLK1 inh -4, FAK blocker 1, Pyk2 oligo antag -0.43, Cav3 T inh -2.4, PLK1 PBD inh -37 and Rev-RRE block 3.
Screening CC(C)COc1ccc(CSCCNC(=S)Nc2ccccc2)cc1 returned PLK1 inh -12, FAK blocker 0, Pyk2 oligo antag -0.93, Cav3 T inh -4.1*, PLK1 PBD inh 24 and Rev-RRE block 0.
`CC(C)(C)n1nnnc1CN(Cc1ccc(F)cc1)Cc1ccco1` gave PLK1 inh -8, FAK blocker 8, Pyk2 oligo antag -0.62, Cav3 T inh -4.7*, PLK1 PBD inh 7 and Rev-RRE block 8.
`Cc1occc1-c1nnc(SCC(N)=O)n1Cc1ccccc1` gave PLK1 inh -14, FAK blocker 0, Pyk2 oligo antag -0.1, Cav3 T inh 0.33, PLK1 PBD inh 26 and Rev-RRE block 7.
`Cc1ccccc1CNC(=O)c1ccc(CSCc2ccccc2)cc1` gave PLK1 inh 0, FAK blocker -8, Pyk2 oligo antag -0.35, Cav3 T inh -5.9*, PLK1 PBD inh -17 and Rev-RRE block 11.
For COC(=O)C1C2C=CC3(CN(C(C)c4ccc(OC)cc4)C(=O)C13)O2 (stereo unspecified) the results were Pyk2 oligo antag 0.93 and Cav3 T inh 0.066.
CCOC(=O)c1c(N)sc(C(O)(C(F)(F)F)C(F)(F)F)c1-c1ccc(OC)cc1OC was read as PLK1 inh -4, FAK blocker -11, Pyk2 oligo antag -2.9, Cav3 T inh -4.9*, PLK1 PBD inh 4 and Rev-RRE block 5.
Screening COc1ccccc1NS(=O)(=O)c1ccc(NC(=O)c2nc3nc(C)cc(C(F)F)n3n2)cc1 returned PLK1 inh -28, FAK blocker -1, Pyk2 oligo antag 0.94, Cav3 T inh -0.18, PLK1 PBD inh 0 and Rev-RRE block 1.
Screening N#C/C(=C/c1ccc(N2CCCCCC2)o1)c1cccc(F)c1 returned PLK1 inh -53, FAK blocker 3, Pyk2 oligo antag 1.1, Cav3 T inh -4.3*, PLK1 PBD inh -251 and Rev-RRE block 105*[fluorescence artefact?].
O=C(c1sc2ccccc2c1Cl)N(Cc1cccs1)C1CCS(=O)(=O)C1 (stereo unspecified) was read as PLK1 inh -1, FAK blocker -4, Cav3 T inh -7.8*, PLK1 PBD inh -31 and Rev-RRE block 3.
Screening O=[N+]([O-])c1ccccc1N/N=C\c1ccccc1Cl returned PLK1 inh 0, FAK blocker 2, Pyk2 oligo antag 0.79, Cav3 T inh 2.9, PLK1 PBD inh 20 and Rev-RRE block 4.
Screening O=C(Nc1ccc2nc(-c3ccccc3)[nH]c2c1)c1ccco1 returned PLK1 inh -17, FAK blocker 0, Pyk2 oligo antag -1.1, Cav3 T inh 0.2, PLK1 PBD inh 2 and Rev-RRE block -2.
Screening Cc1ccc(C(=O)N2CCCC2)cc1S(=O)(=O)Nc1ccccc1 returned PLK1 inh -5, FAK blocker 1, Pyk2 oligo antag 0.07, Cav3 T inh -0.44, PLK1 PBD inh -6 and Rev-RRE block -3.
Screening CCN1c2cccc3cccc(c23)S1(=O)=O returned PLK1 inh -5, FAK blocker -4, Pyk2 oligo antag 0.52, PLK1 PBD inh 15 and Rev-RRE block 6.
`CCOC(=O)c1sc(NC(=O)c2cc(-c3ccccc3C)nc3ccccc23)c(C#N)c1C` gave PLK1 inh -5, FAK blocker -5, Pyk2 oligo antag -3.7*, Cav3 T inh -6.8*, PLK1 PBD inh 4 and Rev-RRE block 10.
`COc1ccccc1N1CCN(CC(=O)Nc2ccc(Cl)c(C(F)(F)F)c2)CC1` gave PLK1 inh -14, FAK blocker -2, Pyk2 oligo antag 1.8, Cav3 T inh -4.2*, PLK1 PBD inh 17 and Rev-RRE block -3.
For CCOC(=O)CSc1nc2cc3c(cc2cc1CC)OCCO3 the results were PLK1 inh 1, FAK blocker 3, Pyk2 oligo antag -0.49, Cav3 T inh -4.6*, PLK1 PBD inh -2 and Rev-RRE block 14.
`Cc1nn(-c2cccc(C(F)(F)F)c2)c(Cl)c1/C=N/n1cnnc1` gave PLK1 inh -3, FAK blocker -1, Pyk2 oligo antag -0.05, Cav3 T inh -0.92, PLK1 PBD inh -6 and Rev-RRE block 36*.
CCOC(=O)C1=NN(c2ccccc2)C2(S1)SC(C(C)=O)=C(C)N2c1ccccc1 (stereo unspecified) was read as PLK1 inh 1, FAK blocker 0, Pyk2 oligo antag 0.93, Cav3 T inh -4.8*, PLK1 PBD inh 16 and Rev-RRE block 10.
For CN(C(=O)c1ccc2c(c1)C(=O)N(CCC1=CCCCC1)C2=O)C1CCCCC1 the results were PLK1 inh -14, FAK blocker 7, Cav3 T inh -6.1*, PLK1 PBD inh 14 and Rev-RRE block 6.
O=C(Nc1ccccc1)N1CCN2C(=O)c3ccccc3C12c1ccccc1 (stereo unspecified) was read as PLK1 inh -13, FAK blocker 0, Pyk2 oligo antag -2.1, Cav3 T inh -6.9*, PLK1 PBD inh -18 and Rev-RRE block 9.
Screening CCn1c(CC(=O)Nc2cccc(Cl)c2Cl)nnc1SCCOc1ccc(OC)cc1 returned PLK1 inh -3, FAK blocker 0, Pyk2 oligo antag 1.4, Cav3 T inh -0.029, PLK1 PBD inh -5 and Rev-RRE block 15.
`Cc1ccc(CCNC(=O)C2CCCN(c3nc4ccccc4o3)C2)cc1` (stereo unspecified) gave PLK1 inh 3, FAK blocker -1, Pyk2 oligo antag 0.33, Cav3 T inh -1.1, PLK1 PBD inh -9 and Rev-RRE block 1.
CN1CCN(C(=O)/C(=C\c2ccccc2)c2ccccc2)CC1 was read as PLK1 inh -11, FAK blocker 0, Pyk2 oligo antag -0.54, Cav3 T inh 1.6, PLK1 PBD inh 16 and Rev-RRE block 0.
For CC1=C(C(=O)OCc2ccc3c(c2)OCO3)C(c2ccccc2OCc2ccccc2)NC(=O)N1 (stereo unspecified) the results were PLK1 inh 5, FAK blocker 6, Pyk2 oligo antag -3.2*, Cav3 T inh -3.4, PLK1 PBD inh -9 and Rev-RRE block 1.
